In ChEMBL document CHEMBL4138224, “DNA intercalators based on (1,10-phenanthrolin-2-yl)isoxazolidin-5-yl core with better growth inhibition and selectivity than cisplatin upon head and neck squamous cells carcinoma” (Eur J Med Chem, 2018):
Active and inactive are the calls of the source. The calls are words filed in the database; no cut-off is given here.

Assays:
Bos taurus [1] = species: Bos taurus; test: Induction of calf thymus B DNA intercalation assessed as DNA melting temperature at 31 uM by UV-vis spectrophotometric method (reference value: 354K)
Summary of the method: (§1)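 ct-DNA (31 μM in base pair) mixed with 31 μM compound, taken as saturating, in PBS. Absorbance at 260 nm monitored while heating 308 to 388 K at 1 K/min with a Peltier unit, giving melting curves. Binding constants estimated from the melting data.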

[2] = Selectivity index, ratio of IC50 for human 184B5 cells to IC50 for human HN13 cells; assay type: toxicity; conditions: 184B5 cells versus HN13 cells, read-out: Ratio IC50
Bacteria = test: Induction of bacterial pGEM-T easy DNA intercalation assessed as topoisomerase 1-mediated conversion of relaxed plasmid DNA to negatively supercoiled DNA at 10 nM after 30 mins by agarose-gel electrophoresis method
Summary of the method: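 Relaxed pGEM-T Easy plasmid was made by Topo I treatment of supercoiled plasmid. Stopped with SDS/proteinase K (30 min, 50 °C). Run on 1% agarose in TBE, ethidium bromide stain; relaxed-to-supercoiled conversion scored.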

WSU-HN13 [3] = test: Potency index, ratio of cisplatin IC50 to test compound IC50 for human HN13 cells; assay type: functional
184B5 = test: Cytotoxicity against human 184B5 cells assessed as decrease in cell viability after 24 hrs by MTT assay; assay type: cell-based; conditions: 184B5, 24 h
Summary of the method: (§2)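 Cells seeded at 1×10^4 per well in complete medium with 10% FBS and antibiotics, 37 °C, 5% CO2. Washed with serum-free medium, then exposed to compounds for 24 h. MTT (5 mg/mL) added for a further 4 h, formazan dissolved in DMSO, absorbance read at 490 nm. Triplicates; IC50 obtained by non-linear regression of dose-response curves.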

[4] = Cytotoxicity against human HN6 cells assessed as decrease in cell viability after 24 hrs by MTT assay; assay type: functional, cell-based; conditions: HN-6, 24 h; summary of the method: as §2
[5] = Potency index, ratio of cisplatin IC50 to test compound IC50 for human HN6 cells; assay type: functional
[6] = Selectivity index, ratio of IC50 for human 184B5 cells to IC50 for human HN6 cells; assay type: toxicity; conditions: 184B5 cells versus HN6 cells, read-out: Ratio IC50
Bos taurus [7] = species: Bos taurus; test: Induction of calf thymus B DNA intercalation assessed as drug binding constant at DNA melting temperature at 31 uM by UV-vis spectrophotometric method; summary of the method: as §1
Bos taurus [8] = species: Bos taurus; test: Induction of calf thymus B DNA intercalation at 36 uM by CD spectra method
Summary of the method: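 CD titration at 25 °C in quartz cells: fixed ct-DNA (12.6 μM in base pair) with compound added from a 4.26 mM DMSO stock, final 0 to about 35 μM. Each spectrum is an average of 5 runs with 5 min equilibration before each scan, corrected for dilution, cell and solvent.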

[9] = Selectivity index, ratio of IC50 for human 184B5 cells to IC50 for human HeLa cells; assay type: toxicity; conditions: 184B5 cells versus HeLa cells, read-out: Ratio IC50
HeLa = test: Cytotoxicity against human HeLa cells assessed as decrease in cell viability after 24 hrs by MTT assay; assay type: functional, cell-based; summary of the method: as §2
WSU-HN13 [10] = test: Cytotoxicity against human HN13 cells assessed as decrease in cell viability after 24 hrs by MTT assay; assay type: functional, cell-based; conditions: WSU-HN13, 24 h; summary of the method: as §2

Tm (Bos taurus [1])	Activity (Bacteria)	K (Bos taurus [7])	Activity (Bos taurus [8])	SMILES	selectivity ratio [2]	Ratio IC50 (WSU-HN13 [3])	IC50 (184B5)	IC50 [4]	Ratio IC50 [5]	selectivity ratio [6]	selectivity ratio [9]	IC50 (HeLa)	IC50 (WSU-HN13 [10])
84.9 °C	Active	4.53 ×10⁴ /M	Active	COc1ccccc1CN1O[C@H](CO)C[C@@H]1c1ccc2ccc3cccnc3c2n1 (relative stereo)	72	9.2	324 µM	6.3 µM	3.4	51.4	24.3	13.3 µM	4.5 µM
81.9 °C	Active	9.26 ×10³ /M	Active	COc1ccccc1CN1O[C@@H](CO)C[C@@H]1c1ccc2ccc3cccnc3c2n1 (relative stereo)	–	–	381 µM	24.8 µM	–	–	–	40.2 µM	25.4 µM
